Reference: ChEMBL document CHEMBL4811254, “Beyond Basicity: Discovery of Nonbasic DENV-2 Protease Inhibitors with Potent Activity in Cell Culture” (J Med Chem, 2021)
pEC50: −log10 of the molar value. Activity calls are given as the source filed them.

Legend:
Genome polyprotein = Genome polyprotein (dengue virus type 2, UniProt P29990); experiment: Inhibition of NS2B-NS3 protease in DENV2proHeLa system assessed as inhibition of luciferase signal incubated for 24 hrs by luciferase reporter gene assay; assay type: cell-based, HeLa
Outline: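 HeLa cells stably carrying the reporter system, 2 × 10⁴ per well, given inhibitor at seeding and held 24 h at 37 °C. Cells lysed 15 min at room temperature. Luciferase read for 5 s after injecting coelenterazine (2.75 μM in PBS). Triplicate wells per concentration; percent inhibition taken against untreated cells. EC50/EC90 from 4-parameter dose-response fit, background from cell-free wells subtracted.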

[1] = target: Prothrombin (Homo sapiens) (UniProt P00734); experiment: Inhibition of thrombin in human plasma using Boc-Val-Pro-Arg-AMC as substrate at 25 uM preincubated with enzyme for 15 mins followed by substrate addition and measured for 15 mins by fluorimetric assay; assay type: cell-free; settings: time 30.0 min
[2] = target: Genome polyprotein (dengue virus type 2) (UniProt P29990); experiment: Inhibition of NS2B-NS3 protease in DENV2proHeLa system assessed as inhibition of luciferase signal at 12.5 uM incubated for 24 hrs by luciferase reporter gene assay; assay type: cell-based; settings: HeLa
Outline: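 Stable DENV2proHeLa cells seeded at 2 × 10⁴/well and dosed immediately, then incubated 24 h at 37 °C. Cells lysed 15 min at room temperature. Luciferase read with coelenterazine (2.75 μM in PBS) injection, luminescence 5 s. Triplicates; percent inhibition calculated relative to untreated control; background from cell-free wells.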

Trypsin (Homo sapiens) = Trypsin (Homo sapiens) (UniProt P07477+P07478+P35030); experiment: Inhibition of trypsin (unknown origin) using Boc-Val-Pro-Arg-AMC as substrate at 50 uM preincubated with enzyme for 15 mins followed by substrate addition and measured for 15 mins by fluorimetric assay; assay type: protein assay; settings: time 30.0 min
[3] = target: Genome polyprotein (West Nile virus) (UniProt P06935); experiment: Inhibition of WNV NS2B-NS3 protease expressed in Escherichia coli BL21 lambda(DE3) using FRET substrate preincubated with enzyme for 15 mins in presence of detergent CHAPS followed by substrate addition for 15 mins by fluorescence based analysis; settings: time 30.0 min
[4] = Cytotoxicity against human HeLa cells assessed as reduction in cell viability incubated for 24 hrs by CellTiter-Blue assay; assay type: cell-based
Outline: (§1)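 Viability by CellTiter-Blue in HeLa or Huh-7 cells exposed to compound dilutions. Plates run in parallel with the reporter assay (HeLa) or the virus titer assay (Huh-7).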

[5] = target: Genome polyprotein (dengue virus type 2) (UniProt P29990); experiment: Inhibition of DENV2 NS2B-NS3 protease expressed in Escherichia coli BL21 lambda(DE3) using FRET substrate preincubated with enzyme for 15 mins in presence of detergent CHAPS followed by substrate addition for 15 mins by fluorescence based analysis; settings: time 30.0 min
[6] = Passive membrane permeability of the compound in phosphate buffered saline assessed as concentration of the compound in donor plate at 200 uM incubated for 5 hrs by PAMPA assay based HPLC analysis; assay type: ADME
Outline: (§2)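 Precoated trilayer PAMPA, 5 h incubation. Acceptor and donor concentrations measured after 5 h. Permeability and mass retention calculated by a literature method.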

[7] = Passive membrane permeability of the compound in phosphate buffered saline assessed as mass retention of the compound at 200 uM incubated for 5 hrs by PAMPA assay based HPLC analysis; assay type: ADME; outline: as §2
[8] = Passive membrane permeability of the compound in phosphate buffered saline at 200 uM incubated for 5 hrs by PAMPA assay based HPLC analysis; assay type: ADME; settings: PAMPA, read-out: permeability; outline: as §2
[9] = Passive membrane permeability of the compound in phosphate buffered saline assessed as concentration of the compound in acceptor plate at 200 uM incubated for 5 hrs by PAMPA assay based HPLC analysis; assay type: ADME; outline: as §2
dengue virus type 2 [10] = experiment: (§3) Antiviral activity against DENV2 infected in human Huh7 cells assessed as reduction in virus titer in cell supernatant by measuring inhibition of plaque formation using VeroE6 cells at 12.5 uM preincubated with viral infected Huh7 cells for 48 hrs and measured following infection of VeroE6 cells with supernatants for 7 days by plaque assay based crystal violet staining analysis; assay type: functional; settings: Huh-7, 216 h, time 9 day
Outline: (§4)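 Huh-7 cells seeded at 1 × 10⁴/well and incubated overnight. Infected with DENV-2 at MOI 1 for 2 h, then medium changed and compound added. […] Pooled supernatants titred by plaque assay on VeroE6 cells: 10⁻¹ to 10⁻⁶ dilutions, 1 h infection, 7 days, formaldehyde fix, crystal violet.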

Huh-7 = experiment: Cytotoxicity against human Huh-7 cells assessed as reduction in cell viability at 12.5 uM incubated for 48 hrs by CellTiter-Blue assay; assay type: cell-based; settings: huh-7, 48 h; outline: as §1
dengue virus type 2 [11] = experiment: as §3, with “cells” for “cells at 12.5 uM”; assay type: functional, organism-based, Huh-7; outline: as §4

Sequence of Genome polyprotein (West Nile virus) (P06935 whole entry): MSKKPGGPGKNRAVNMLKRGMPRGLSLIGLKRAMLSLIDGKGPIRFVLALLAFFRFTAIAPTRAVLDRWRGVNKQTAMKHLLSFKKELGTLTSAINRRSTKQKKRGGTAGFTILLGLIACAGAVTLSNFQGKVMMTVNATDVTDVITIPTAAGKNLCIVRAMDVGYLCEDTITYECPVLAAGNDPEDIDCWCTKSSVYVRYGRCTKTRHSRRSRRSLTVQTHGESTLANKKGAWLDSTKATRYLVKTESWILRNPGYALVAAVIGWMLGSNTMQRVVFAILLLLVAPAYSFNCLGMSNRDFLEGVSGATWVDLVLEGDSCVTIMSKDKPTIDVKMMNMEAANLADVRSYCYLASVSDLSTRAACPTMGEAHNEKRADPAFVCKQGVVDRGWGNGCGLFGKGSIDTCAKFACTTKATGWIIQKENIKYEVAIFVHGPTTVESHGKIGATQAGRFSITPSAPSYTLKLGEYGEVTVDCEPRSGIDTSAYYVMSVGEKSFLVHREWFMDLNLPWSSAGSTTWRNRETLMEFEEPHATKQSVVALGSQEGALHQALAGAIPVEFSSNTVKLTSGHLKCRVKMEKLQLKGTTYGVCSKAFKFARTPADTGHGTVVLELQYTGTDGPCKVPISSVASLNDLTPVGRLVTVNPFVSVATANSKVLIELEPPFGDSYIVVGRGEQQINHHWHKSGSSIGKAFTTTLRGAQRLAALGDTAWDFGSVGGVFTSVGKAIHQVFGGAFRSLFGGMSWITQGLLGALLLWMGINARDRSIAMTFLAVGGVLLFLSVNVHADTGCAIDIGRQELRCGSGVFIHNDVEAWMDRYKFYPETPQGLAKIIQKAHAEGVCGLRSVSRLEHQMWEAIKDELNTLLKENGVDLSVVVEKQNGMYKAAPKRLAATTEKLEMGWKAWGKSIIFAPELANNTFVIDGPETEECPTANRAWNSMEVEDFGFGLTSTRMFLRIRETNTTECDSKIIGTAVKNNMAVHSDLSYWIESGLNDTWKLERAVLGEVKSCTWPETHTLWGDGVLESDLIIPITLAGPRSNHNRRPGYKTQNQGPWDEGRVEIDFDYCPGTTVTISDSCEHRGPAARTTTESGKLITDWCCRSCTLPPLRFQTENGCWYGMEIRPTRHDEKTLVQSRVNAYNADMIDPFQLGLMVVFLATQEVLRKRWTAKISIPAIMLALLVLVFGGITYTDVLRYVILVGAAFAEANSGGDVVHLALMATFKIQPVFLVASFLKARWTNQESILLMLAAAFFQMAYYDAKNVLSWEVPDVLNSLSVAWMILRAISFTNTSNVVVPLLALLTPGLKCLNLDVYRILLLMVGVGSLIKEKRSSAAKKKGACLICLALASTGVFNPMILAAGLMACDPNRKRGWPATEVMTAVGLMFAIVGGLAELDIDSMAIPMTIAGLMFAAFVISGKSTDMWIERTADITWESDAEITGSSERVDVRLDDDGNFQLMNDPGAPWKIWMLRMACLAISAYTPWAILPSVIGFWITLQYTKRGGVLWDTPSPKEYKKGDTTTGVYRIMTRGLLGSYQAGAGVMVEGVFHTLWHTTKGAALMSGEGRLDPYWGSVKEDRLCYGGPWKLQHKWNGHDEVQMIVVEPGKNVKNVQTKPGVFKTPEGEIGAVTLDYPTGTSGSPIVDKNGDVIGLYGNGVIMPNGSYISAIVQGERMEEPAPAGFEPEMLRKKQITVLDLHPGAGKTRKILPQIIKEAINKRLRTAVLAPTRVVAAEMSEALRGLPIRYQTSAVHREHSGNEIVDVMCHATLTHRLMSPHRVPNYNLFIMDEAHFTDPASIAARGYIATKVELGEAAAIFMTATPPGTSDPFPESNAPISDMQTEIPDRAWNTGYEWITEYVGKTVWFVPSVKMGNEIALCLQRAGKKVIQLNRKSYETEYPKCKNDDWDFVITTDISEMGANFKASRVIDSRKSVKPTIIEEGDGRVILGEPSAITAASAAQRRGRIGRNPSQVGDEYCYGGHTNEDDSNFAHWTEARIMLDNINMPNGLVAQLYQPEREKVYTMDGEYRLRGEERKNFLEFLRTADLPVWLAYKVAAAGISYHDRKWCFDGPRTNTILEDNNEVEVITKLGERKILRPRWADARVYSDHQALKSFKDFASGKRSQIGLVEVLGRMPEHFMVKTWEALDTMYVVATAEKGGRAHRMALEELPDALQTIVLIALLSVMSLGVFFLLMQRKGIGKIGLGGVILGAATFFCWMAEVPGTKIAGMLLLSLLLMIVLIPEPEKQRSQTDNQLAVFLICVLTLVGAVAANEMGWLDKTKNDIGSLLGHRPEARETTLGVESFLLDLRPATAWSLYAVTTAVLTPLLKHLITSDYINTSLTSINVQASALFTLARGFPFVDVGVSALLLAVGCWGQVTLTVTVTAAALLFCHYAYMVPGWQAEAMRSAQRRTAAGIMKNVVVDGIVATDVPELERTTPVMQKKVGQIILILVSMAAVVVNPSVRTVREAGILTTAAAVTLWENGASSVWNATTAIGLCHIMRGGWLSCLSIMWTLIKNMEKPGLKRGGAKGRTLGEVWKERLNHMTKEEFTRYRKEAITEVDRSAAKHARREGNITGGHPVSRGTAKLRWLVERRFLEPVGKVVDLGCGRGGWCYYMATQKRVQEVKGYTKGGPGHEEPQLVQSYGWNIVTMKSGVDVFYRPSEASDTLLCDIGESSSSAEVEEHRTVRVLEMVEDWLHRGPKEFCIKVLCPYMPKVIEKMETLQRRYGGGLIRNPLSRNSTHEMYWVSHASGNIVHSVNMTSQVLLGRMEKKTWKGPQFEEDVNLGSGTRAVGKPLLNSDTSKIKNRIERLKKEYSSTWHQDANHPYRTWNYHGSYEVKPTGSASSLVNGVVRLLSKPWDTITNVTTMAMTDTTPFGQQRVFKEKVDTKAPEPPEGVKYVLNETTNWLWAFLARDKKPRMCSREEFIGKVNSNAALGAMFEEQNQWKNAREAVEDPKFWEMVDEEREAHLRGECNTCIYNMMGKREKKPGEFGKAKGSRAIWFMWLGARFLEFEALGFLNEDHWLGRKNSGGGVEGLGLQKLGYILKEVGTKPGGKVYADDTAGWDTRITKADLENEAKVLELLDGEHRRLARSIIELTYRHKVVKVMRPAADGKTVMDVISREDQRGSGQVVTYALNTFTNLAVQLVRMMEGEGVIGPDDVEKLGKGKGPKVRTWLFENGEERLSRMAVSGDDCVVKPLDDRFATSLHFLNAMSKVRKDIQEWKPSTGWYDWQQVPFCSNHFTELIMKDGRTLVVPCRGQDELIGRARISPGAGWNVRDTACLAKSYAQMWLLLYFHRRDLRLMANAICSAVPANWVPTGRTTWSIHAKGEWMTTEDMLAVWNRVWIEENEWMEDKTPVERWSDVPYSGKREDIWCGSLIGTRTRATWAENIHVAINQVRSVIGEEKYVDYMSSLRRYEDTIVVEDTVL

SMILES	pEC50 (Genome polyprotein)	inhibition [1]	inhibition [2]	inhibition (Trypsin (Homo sapiens))	inhibition [3]	CC50 at 24 h [4]	inhibition [5]	Activity [6]	Activity [7]	Papp at 5 h, 200 µM [8]	Activity [9]	inhibition at 12.5 µM (dengue virus type 2 [10])	Activity (Huh-7)	pEC50 (dengue virus type 2 [11]; Huh-7)	EC90 (dengue virus type 2 [11]; Huh-7, 216 h, time 9 day)
CCCCCCCS(=O)(=O)N[C@H](C(=O)NCc1ccc(C(N)=O)cc1)c1ccc(OCc2ccccc2)cc1	4.96	inactive	47%	inactive	Active	> 25 µM	–	–	–	–	–	–	–	–	–
CCCCCC(=O)N[C@H](C(=O)Nc1cccc(C(N)=O)c1)c1ccc(OCc2ccccc2)cc1	5.34	inactive	76%	inactive	–	> 50 µM	Active	–	–	–	–	–	–	–	–
NC(=O)c1cccc(NC(=O)[C@@H](NC(=O)c2ccc(Oc3ccc4c(c3)OCCO4)cc2)c2ccc(OCc3ccccc3)cc2)c1	5.42	inactive	61%	inactive	Active	> 100 µM	Active	–	–	–	–	–	–	–	–
CCCCCC(=O)N[C@H](C(=O)NCc1ccc(C(N)=O)cc1)c1ccc(OCc2c(Cl)cccc2Cl)cc1	5.08	inactive	71%	inactive	Active	> 50 µM	Active	–	–	–	–	–	–	–	–
Cn1c(=O)c2c(ncn2C)n(C)c1=O [CAFFEINE]	–	–	–	–	–	–	–	173 µM	2.4%	7.3 ×10⁻⁶ cm/s	33 µM	–	–	–	–
NC(=O)c1ccc(CNC(=O)[C@@H](NC(=O)c2ccc(OCc3ccccc3)cc2)c2ccc(OCc3ccccc3)cc2)cc1	5.40	inactive	64%	inactive	Active	> 25 µM	Active	–	–	–	–	–	–	–	–
NC(=O)c1cccc(NC(=O)[C@@H](NC(=O)c2ccc(Oc3ccccc3)cc2)c2ccc(OCc3c(Cl)cccc3Cl)cc2)c1	5.66	inactive	71%	inactive	–	> 50 µM	Active	–	–	–	–	–	–	–	–
NC(=O)c1ccc(CNC(=O)[C@@H](NC(=O)c2ccc(Oc3ccccc3)cc2)c2ccc(OCc3ccccc3)cc2)cc1	6.00	inactive	82%	inactive	–	18 µM	Active	180 µM	8.9%	0.61 ×10⁻⁶ cm/s	3 µM	90%	61.4%	–	–
NC(=O)c1cccc(NC(=O)[C@@H](NC(=O)c2ccc(Oc3cccc4c3C(=O)CC4)cc2)c2ccc(OCc3ccccc3)cc2)c1	5.41	inactive	57%	inactive	Active	> 100 µM	–	–	–	–	–	–	–	–	–
COc1ccccc1Oc1ccc(C(=O)N[C@H](C(=O)Nc2cccc(C(N)=O)c2)c2ccc(OCc3ccccc3)cc2)cc1	5.66	inactive	77%	inactive	Active	> 100 µM	Active	–	–	–	–	–	–	–	–
COc1cccc(COc2ccc([C@H](NC(=O)c3ccc(C(=O)c4ccccc4)cc3)C(=O)Nc3cccc(C(N)=O)c3)cc2)c1	5.92	inactive	79%	inactive	–	> 100 µM	Active	–	–	–	–	–	–	–	–
CCCCCC(=O)N[C@H](C(=O)N1CCC(C(=O)Nc2ccccc2)CC1)c1ccc(OCc2ccccc2)cc1	4.70	inactive	35%	inactive	–	> 50 µM	Active	–	–	–	–	–	–	–	–
CCCCCC(=O)N[C@H](C(=O)NCc1ccc(C(N)=O)cc1)c1ccc(OCc2cccc(OC)c2)cc1	5.14	inactive	61%	inactive	–	> 100 µM	Active	–	–	–	–	–	–	–	–
NC(=O)c1cccc(NC(=O)[C@@H](NC(=O)c2ccc(Oc3ccc4c(c3)OCO4)cc2)c2ccc(OCc3ccccc3)cc2)c1	5.82	inactive	78%	inactive	–	> 100 µM	Active	180 µM	8.7%	0.8 ×10⁻⁶ cm/s	3.7 µM	98%	< 20%	5.66	6.8 µM
CCCCCC(=O)N[C@H](C(=O)NNc1ccc(C(N)=O)cc1)c1ccc(OCc2ccccc2)cc1	5.06	inactive	60%	inactive	–	> 25 µM	Active	–	–	–	–	–	–	–	–
NC(=O)c1cccc(NC(=O)[C@@H](NC(=O)c2ccc3c(c2)OCCO3)c2ccc(OCc3ccccc3)cc2)c1	5.27	inactive	69%	inactive	–	> 100 µM	Active	–	–	–	–	–	–	–	–
NC(=O)c1cccc(NC(=O)[C@@H](NC(=O)c2cccc(Oc3ccccc3)c2)c2ccc(OCc3ccccc3)cc2)c1	5.77	inactive	84%	inactive	–	> 100 µM	Active	–	–	–	–	–	–	–	–
CCCCCCCC(=O)N[C@H](C(=O)NCc1ccc(C(N)=O)cc1)c1ccc(OCc2ccccc2)cc1	–	inactive	56%	inactive	Active	> 50 µM	–	–	–	–	–	–	–	–	–
CCCCCC(=O)N[C@H](C(=O)Nc1cccc(C(N)=O)c1)c1ccc(OCc2c(Cl)cccc2Cl)cc1	5.62	inactive	65%	inactive	–	> 50 µM	Active	–	–	–	–	–	–	–	–
NC(=O)c1cccc(NC(=O)[C@@H](NC(=O)c2ccc(-c3cncnc3)cc2)c2ccc(OCc3ccccc3)cc2)c1	5.09	inactive	59%	inactive	Active	> 50 µM	Active	–	–	–	–	–	–	–	–
O=C1NC(=O)C(c2ccccc2)(c2ccccc2)N1 [PHENYTOIN]	–	–	–	–	–	–	–	166 µM	8.7%	5.7 ×10⁻⁶ cm/s	25 µM	–	–	–	–
NC(=O)N1c2ccccc2C=Cc2ccccc21 [CARBAMAZEPINE]	–	–	–	–	–	–	–	187 µM	-7.6%	8.9 ×10⁻⁶ cm/s	42 µM	–	–	–	–
CCCCCC(=O)N[C@H](C(=O)NCc1ccc(C(N)=O)cc1)c1ccc(OCc2ccc(O)cc2)cc1	–	inactive	43%	inactive	–	> 50 µM	Active	–	–	–	–	–	–	–	–
CCCCCCC(=O)N[C@H](C(=O)NCc1ccc(C(N)=O)cc1)c1ccc(OCc2ccccc2)cc1	5.10	inactive	52%	inactive	–	> 50 µM	Active	–	–	–	–	–	–	–	–
